Laboratory results as given in ChEMBL document CHEMBL2021807, “The conversion of oridonin to spirolactone-type or enmein-type diterpenoid: synthesis and biological evaluation of ent-6,7-seco-oridonin derivatives as novel potential anticancer agents” (Eur J Med Chem, 2012).
pIC50: −log10 of the molar value.

Experiments:
[1] = test system: MGC-803; assay: Cytotoxicity against human MGC803 cells after 72 hrs by MTT assay; type: functional, cell-based; conditions: MGC-803, 72 h
Summary of the method: (§1)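 MTT assay. Log-phase cells were seeded at 5×10^4 cells/ml and treated in four replicates at 0.39–100 μg/ml, 37 °C, 5% CO2. At 72 h, MTT (5 mg/ml solution) was added for 4 h, then DMSO, and OD read at 490 nm. Negative reference was 0.1% DMSO; Taxol at 10 μg/ml served as positive reference. IC50 in μM, mean of three experiments.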

[2] = test system: K562; assay: Cytotoxicity against human K562 cells after 72 hrs by MTT assay; type: functional, cell-based; conditions: K562, 72 h; summary of the method: as §1
[3] = test system: Bel-7402; assay: Cytotoxicity against human Bel7402 cells after 72 hrs by MTT assay; type: functional, cell-based; conditions: Bel-7402, 72 h; summary of the method: as §1
[4] = Cytotoxicity against human CaEs17 cells after 72 hrs by MTT assay; type: functional, cell-based; conditions: CaEs17, 72 h; summary of the method: as §1
[5] = test system: MGC-803; assay: Antitumor activity against human MGC803 cells xenografted in ICR mouse assessed as inhibition of tumor growth at 10 mg/kg, ip qd for 25 consecutive days dosed 7 days post tumor cells transplantation relative to untreated control; type: functional; conditions: MGC-803, ip, 168 h, read-out: INH, route intraperitoneal
Summary of the method: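 MGC-803 gastric cancer tumors in mice, 8 per group. Intraperitoneal dosing at 10 mg/kg in 1% DMSO/2% poloxamer/97% saline, started 7 d after tumor transplantation and given once daily for 25 consecutive days. The negative control received 0.9% saline ip. At the end, mice were killed and weighed and tumors excised and weighed. Inhibition (%) = (1 − mean treated tumor weight/mean control tumor weight) × 100.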

[6] = test system: HeLa; assay: Cytotoxicity against human HeLa cells after 72 hrs by MTT assay; type: functional, cell-based; summary of the method: as §1
[7] = test system: MCF7; assay: Cytotoxicity against human MCF7 cells after 72 hrs by MTT assay; type: functional, cell-based; conditions: MCF7, 72 h; summary of the method: as §1
[8] = test system: A549; assay: Cytotoxicity against human A549 cells after 72 hrs by MTT assay; type: functional, cell-based; conditions: A549, 72 h; summary of the method: as §1
[9] = test system: HepG2; assay: Cytotoxicity against human HepG2 cells; type: functional, cell-based
[10] = test system: MGC-803; assay: Antitumor activity against human MGC803 cells xenografted in ICR mouse assessed as inhibition of tumor growth at 10 mg/kg, iv qd for 25 consecutive days dosed 7 days post tumor cells transplantation relative to untreated control; type: functional; conditions: MGC-803, 168 h
Summary of the method: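 MGC-803 gastric cancer tumors in mice, 8 per group. Intravenous dosing at 10 mg/kg in 1% DMSO/2% poloxamer/97% saline, started 7 d after tumor transplantation and given once daily for 25 consecutive days. The control group received 0.9% saline ip. Tumors were excised and weighed at the end. Inhibition (%) = (1 − mean treated tumor weight/mean control tumor weight) × 100.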

Compound | pIC50 [1] | pIC50 [2] | pIC50 [3] | pIC50 [4] | inhibition in vivo at 10 mg/kg [5] [%] | pIC50 [6] | pIC50 [7] | pIC50 [8] | pIC50 [9] | inhibition in vivo at 10 mg/kg [10] [%]
C=C1C(=O)[C@@]23C(=O)OC[C@]4(C(=O)CCC(C)(C)[C@H]4C=O)[C@@H]2CC[C@@H]1[C@H]3OC(=O)c1ccc(Cl)cc1 | 5.51 | 5.86 | 5.42 | 5.59 | – | – | – | – | – | –
C=C1C(=O)[C@@]23C(=O)OC[C@]4(C(=O)CCC(C)(C)[C@H]4C=O)[C@@H]2CC[C@@H]1[C@H]3OC(=O)c1ccccc1 | 5.72 | 5.83 | 5.73 | 5.77 | – | – | – | – | – | –
C=C1C(=O)[C@@]23C(=O)OC[C@]4(C(=O)CCC(C)(C)[C@H]4C=O)[C@@H]2CC[C@@H]1[C@H]3OC(=O)c1ccc([N+](=O)[O-])cc1 | 5.48 | 5.88 | 5.48 | 5.57 | – | – | – | – | – | –
C=C1C(=O)[C@@]23C(=O)OC[C@]4(C(=O)CCC(C)(C)[C@H]4C=O)[C@@H]2CC[C@@H]1[C@H]3O | – | 5.66 | 5.30 | 5.23 | 31.4 | 5.33 | 4.62 | 5.34 | – | –
C=C1C(=O)[C@@]23C(=O)OC[C@]4(C(=O)CCC(C)(C)[C@H]4C=O)[C@@H]2CC[C@@H]1[C@H]3OC(=O)c1ccc(F)cc1 | 5.40 | 5.57 | 5.43 | 5.08 | – | – | – | – | – | –
C=C1C(=O)[C@]23C[C@H]1C[C@H](O)[C@H]2[C@@]12CO[C@@H](O)[C@@H]1C(C)(C)CC[C@@H]2OC3=O [EPINODOSIN] | – | – | – | – | – | – | – | – | 6.35 | –
C=C1C(=O)[C@@]23C(=O)OC[C@]4(C(=O)CCC(C)(C)[C@H]4C=O)[C@@H]2CC[C@@H]1[C@H]3OC(=O)c1ccccc1F | 5.40 | 5.54 | 5.40 | 5.07 | – | – | – | – | – | –
C=C1C(=O)[C@@]23C(=O)O[C@H]4CCC(C)(C)[C@H]5[C@H](O)OC[C@@]45[C@@H]2CC[C@@H]1[C@H]3O | – | 5.09 | 4.48 | 4.51 | – | 4.22 | 4.17 | 4.29 | – | –
C=C1C(=O)[C@@]23C(=O)OC[C@]4(C(=O)CCC(C)(C)[C@H]4C=O)[C@@H]2CC[C@@H]1[C@H]3OC(=O)c1ccc(C)cc1 | 5.65 | 5.90 | 5.81 | 5.98 | – | – | – | – | – | –
C=C1C(=O)[C@@]23C(=O)OC[C@]4([C@@H](OC(C)=O)CCC(C)(C)[C@H]4C=O)[C@@H]2CC[C@@H]1[C@H]3O | – | 5.02 | 4.12 | 4.14 | – | 4.10 | 4.12 | 4.59 | – | –
C=C1C(=O)[C@@]23C(=O)OC[C@]4(C(=O)CCC(C)(C)[C@H]4C=O)[C@@H]2CC[C@@H]1[C@H]3OC(=O)c1ccc(C(F)(F)F)cc1 | 5.31 | 5.55 | 5.40 | 5.05 | – | – | – | – | – | –
C=C1C(=O)[C@@]23C(=O)OC[C@]4(C(=O)CCC(C)(C)[C@H]4C=O)[C@@H]2CC[C@@H]1[C@H]3OC(=O)CC | 5.75 | 5.88 | 5.78 | 5.85 | – | – | – | – | – | –
CC(=O)O[C@H]1C(=O)[C@@]2(C)[C@H]([C@H](OC(=O)c3ccccc3)[C@]3(O)C[C@H](OC(=O)[C@H](O)[C@@H](NC(=O)c4ccccc4)c4ccccc4)C(C)=C1C3(C)C)[C@]1(OC(C)=O)CO[C@@H]1C[C@@H]2O [PACLITAXEL] | 6.07 | 6.39 | 5.72 | 6.37 | – | – | – | – | – | 66.6
C=C1C(=O)[C@@]23C(=O)OC[C@]4(C(=O)CCC(C)(C)[C@H]4C=O)[C@@H]2CC[C@@H]1[C@H]3OC(C)=O | 5.78 | 5.86 | 5.76 | 5.87 | – | – | – | – | – | –
C=C1C(=O)[C@]23[C@H](O)[C@H]1CC[C@H]2[C@@]12CO[C@]3(O)[C@@H](O)[C@@H]1C(C)(C)CC[C@@H]2O [ORIDONIN] | 5.24 | 5.32 | 5.13 | 4.96 | 26.3 | 4.49 | 4.84 | 4.58 | – | –
C=C1C(=O)[C@]23C[C@H]1CC[C@H]2[C@@]1(CCCC(C)(C)[C@H]1CO)COC3=O [SCULPONEATIN N] | – | 6.68 | – | – | – | – | – | – | – | –
C=C1C(=O)[C@@]23C(=O)O[C@H]4CCC(C)(C)[C@H]5C(=O)OC[C@@]45[C@@H]2CC[C@@H]1[C@H]3O | – | 5.58 | 4.80 | 4.63 | – | 4.40 | 4.69 | 4.37 | – | –
C=C1C(=O)[C@@]23C(=O)OC[C@]4(C(=O)CCC(C)(C)[C@H]4C=O)[C@@H]2CC[C@@H]1[C@H]3OC(=O)c1ccccc1Cl | 5.58 | 5.91 | 5.54 | 5.70 | – | – | – | – | – | –
C=C1C(=O)[C@@]23C(=O)OC[C@]4(C(=O)CCC(C)(C)[C@H]4C=O)[C@@H]2CC[C@@H]1[C@H]3OC(=O)c1ccc(OC)cc1 | 5.73 | 5.78 | 5.55 | 5.53 | – | – | – | – | – | –
